Data on 5 substances can be found in publication PMC7080202 (Medicinal Chemistry Research, 2013).

Where two headings read alike, the source gives them in different places.

The test system of one data set is Feline corona virus. Nature of the data set: Antiviral CPE assay, feline corona virus in CRFK cells. It is filed as cell-based, feline coronavirus (FIPV). The settings on record: read-out: EC50 Feline corona virus; CRFK cell culture.
A further data set has as its system Sindbis virus. Briefly: microbe, parasite or virus in culture. It is filed as cell-based. The conditions noted are these: read-out: Antiviral activity EC50 Sindbis virus; Vero cell cultures.
Data set [1] has as its system Herpes simplex virus-1TK-KOS ACV^r. Nature of the data set: microbe, parasite or virus in culture. It is filed as cell-based, herpes simplex virus type 1. The conditions noted are these: read-out: EC50 Herpes simplex virus-1TK-KOS ACV^r; HEL cell culture.
Data set [2] deals with Herpes simplex virus-2 (G). Briefly: microbe, parasite or virus in culture. The conditions noted are these: read-out: EC50 Herpes simplex virus-2 (G); HEL cell culture. Type of data set: cell-based, herpes simplex virus type 2.
Another data set has as its system Vaccinia virus. Nature of the data set: microbe, parasite or virus in culture. It is filed as cell-based. The conditions noted are these: read-out: EC50 Vaccinia virus.
The next data set concerns HeLa cell cultures. Briefly: Cytotoxicity. Type of data set: cell-based. Put shortly: (§1)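 Cell cultures incubated with varying concentrations of test compound, then examined by microscopy. MCC is the lowest concentration that causes a microscopically detectable alteration of normal cell morphology. HEL, Vero and HeLa lines were monitored regularly for mycoplasma and found free of it.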

Data set [3] has as its system Vesicular stomatitis virus. Type of data set: cell-based. The settings on record: read-out: Antiviral activity EC50 Vesicular stomatitis virus.
Another data set concerns Feline herpes virus. Nature of the data set: Antiviral CPE assay, feline herpes virus in CRFK cells. It is filed as cell-based. The conditions noted are these: read-out: EC50 Feline herpes virus; CRFK cell culture.
Data set [4] has as its system Vesicular stomatitis virus. Briefly: microbe, parasite or virus in culture. The conditions noted are these: read-out: EC50 Vesicular stomatitis virus. Type of data set: cell-based.
Data set [5] has as its system Coxsackie virus B4. Briefly: microbe, parasite or virus in culture. Type of data set: cell-based. The conditions noted are these: read-out: Antiviral activity EC50 Coxsackie virus B4; HeLa cell cultures.
The next data set deals with MDCK cells. The conditions noted are these: for Cytotoxicity Minimum cytotoxic concentration: microscopically detectable alteration of normal cell morphology; for CC50: read-out: Cytotoxicity CC50, MTS assay.
Data set [6] concerns Coxsackie virus B4. Briefly: microbe, parasite or virus in culture. It is filed as cell-based. The conditions noted are these: read-out: Antiviral activity EC50 Coxsackie virus B4; Vero cell cultures.
The next data set relates to Vero cell cultures. Nature of the data set: Cytotoxicity. It is filed as cell-based. Put shortly:
as §1

In data set [7] the test system is Herpes simplex virus-1 (KOS). Nature of the data set: microbe, parasite or virus in culture. It is filed as cell-based, herpes simplex virus type 1. The conditions noted are these: read-out: EC50 Herpes simplex virus-1 (KOS); HEL cell culture.
In the next data set the test system is Para-influenza-3 virus. Nature of the data set: organism not typed. It is filed as cell-based, parainfluenza-3 virus. The conditions noted are these: read-out: Antiviral activity EC50 Para-influenza-3 virus.
For data set [8], the system named is Human embryonic lung cell cultures. Briefly: Cytotoxicity. It is filed as cell-based. Put shortly: as §1
Data set [9] has as its system Crandell-Rees feline kidney cells. Briefly: Cytotoxicity. Type of data set: cell-based.
Another data set deals with Influenza B. Briefly: Anti-influenza virus activity, influenza B in MDCK cells. Type of data set: cell-based, influenza B virus B/Hong Kong/5/72. The conditions noted are these: read-out: Antiviral EC50 Influenza B MTS; MDCK cells; MTS.
The test system of the next data set is Influenza A H1N1 subtype. Briefly: Anti-influenza virus activity, influenza A H1N1 in MDCK cells. It is filed as cell-based, influenza A virus A/Puerto Rico/8/34 (H1N1). The settings on record: for EC50: read-out: Antiviral EC50 Influenza A H1N1 subtype MTS, MDCK cells, MTS.
The next data set has as its system Reovirus-1. Briefly: organism not typed. It is filed as cell-based. The conditions noted are these: read-out: Antiviral activity EC50 Reovirus-1; Vero cell cultures.
For a further data set, the system named is Influenza A H3N2 subtype. Nature of the data set: Anti-influenza virus activity, influenza A H3N2 in MDCK cells. Type of data set: cell-based, influenza A virus A/Hong Kong/7/87 (H3N2). The conditions noted are these: read-out: Antiviral EC50 Influenza A H3N2 subtype MTS.
For the next data set, the system named is Punta Toro virus. Briefly: microbe, parasite or virus in culture. Type of data set: cell-based. The conditions noted are these: read-out: Antiviral activity EC50 Punta Toro virus; Vero cell cultures.
For data set [10], the system named is Cytomegalovirus AD-169 strain. Type of data set: cell-based, human cytomegalovirus. The conditions noted are these: both strains of HCMV (AD-169 and Davis).

Broadly, the EC50 is the concentration at which the effect is half-maximal. By CC50 is commonly meant the concentration that lowers cell viability or growth by half. “1-({[4-(dimethylamino)phenyl]methylidene}amino)-3-{[(3Z)-2-oxo-2,3-dihydro-1H-indol-3-ylidene]amino}thiourea [4c]”: the half-maximal effective concentration (EC50) (with Feline corona virus; in the data set on Sindbis virus; in data set [1]; in data set [2]; with Vaccinia virus; in data set [3]) was greater than 100 µM each time. Further, the EC50 (in the data set with Feline herpes virus; in data set [4]; in the data set on Coxsackie virus B4 [5]; with Coxsackie virus B4 [6]; in data set [7]; in the data set with Para-influenza-3 virus) was greater than 100 µM each time. The EC50 in the data set with Influenza B, in the data set on Influenza A H1N1 subtype, with Reovirus-1, with Influenza A H3N2 subtype and in the data set on Punta Toro virus was greater than 100 µM in each case. The Minimum cytotoxic concentration in the data set on HeLa cell cultures was greater than 100 µM; in the data set with Vero cell cultures, greater than 100 µM; in [8] it was no less than 100 µM; in data set [9] it was greater than 100 µM. The “Cytotoxicity Minimum cytotoxic concentration” value in the data set on MDCK cells is recorded as greater than 100. Also, the CC50 in the data set on MDCK cells was greater than 100 µM.

For “1-{[(3,4-Dimethoxyphenyl)methylidene]amino}-3-{[(3Z)-2-oxo-2,3-dihydro-1H-indol-3-ylidene]amino}thiourea [4f]”, the half-maximal effective concentration (EC50) is greater than 100 µM with Feline corona virus; greater than 20 µM in the data set with Sindbis virus; greater than 20 µM in data set [1]; greater than 20 µM in data set [2]; greater than 20 µM in the data set with Vaccinia virus; greater than 100 µM in [3]. Further, the concentration for a half-maximal effect (EC50) with Feline herpes virus was greater than 100 µM; in data set [4], greater than 20 µM; with Coxsackie virus B4 [5], greater than 100 µM; with Coxsackie virus B4 [6] it was greater than 20 µM; in data set [7] it was greater than 20 µM; in the data set with Para-influenza-3 virus, greater than 20 µM. Further, the concentration for a half-maximal effect (EC50) in the data set with Influenza B is 37 ± 8.75 µM; in the data set on Influenza A H1N1 subtype it was 37 ± 25 µM; in the data set on Reovirus-1, greater than 20 µM; in the data set on Influenza A H3N2 subtype it was 27 ± 7.3 µM; in the data set on Punta Toro virus, greater than 20 µM. The Minimum cytotoxic concentration with HeLa cell cultures is greater than 100 µM; in the data set with Vero cell cultures, no less than 20 µM; in data set [8] it was 100 µM; in data set [9], 100 µM. In addition, in the data set with MDCK cells, the “Cytotoxicity Minimum cytotoxic concentration” value is recorded as greater than 100. Also, in the data set with MDCK cells, the CC50 is greater than 100 µM. Further, the “anti-influenza activity (in words)” value in the data set with Influenza A H1N1 subtype (H1N1, H3N2 and influenza B, below the non-toxic concentration of 100 µM) is on record as “some activity”.

In the case of “1-{[(4-Chlorophenyl)methylidene]amino}-3-{[(3Z)-2-oxo-2,3-dihydro-1H-indol-3-ylidene]amino}thiourea [4e]”, the EC50 (with Feline corona virus; in the data set with Sindbis virus; in data set [1]; in [2]; in the data set with Vaccinia virus; in [3]) was greater than 100 µM in each case. For the same substance, the EC50 (in the data set with Feline herpes virus; in [4]; in the data set with Coxsackie virus B4 [5]; in the data set with Coxsackie virus B4 [6]; in data set [7]; with Para-influenza-3 virus) was greater than 100 µM in each case. The half-maximal effective concentration (EC50) in the data set with Influenza B, in the data set on Influenza A H1N1 subtype, in the data set with Reovirus-1, in the data set with Influenza A H3N2 subtype and in the data set with Punta Toro virus was greater than 100 µM throughout. Besides, the Minimum cytotoxic concentration with HeLa cell cultures was greater than 100 µM; in the data set on Vero cell cultures it was greater than 100 µM; in data set [8] it was 100 µM; in [9], greater than 100 µM. Further, the “Cytotoxicity Minimum cytotoxic concentration” value in the data set with MDCK cells is given as greater than 100. Further, the CC50 in the data set with MDCK cells was greater than 100 µM.

Regarding “1-{[(4-Nitrophenyl)methylidene]amino}-3-{[(3Z)-2-oxo-2,3-dihydro-1H-indol-3-ylidene]amino}thiourea [4d]”, the EC50 with Feline corona virus is greater than 100 µM; in the data set with Sindbis virus, greater than 20 µM; in [1], greater than 100 µM; in data set [2] it was greater than 100 µM; in the data set on Vaccinia virus, greater than 100 µM; in data set [3], greater than 100 µM. Also, the EC50 in the data set with Feline herpes virus was greater than 100 µM; in data set [4] it was greater than 100 µM; in the data set on Coxsackie virus B4 [5], greater than 100 µM; with Coxsackie virus B4 [6], greater than 20 µM; in [7], greater than 100 µM; in the data set on Para-influenza-3 virus, greater than 20 µM. In addition, the half-maximal effective concentration (EC50) in the data set with Influenza B was greater than 100 µM; in the data set with Influenza A H1N1 subtype, greater than 100 µM; with Reovirus-1 it was greater than 20 µM; with Influenza A H3N2 subtype, greater than 100 µM; in the data set with Punta Toro virus it was greater than 20 µM. Moreover, the Minimum cytotoxic concentration is greater than 100 µM with HeLa cell cultures, 100 µM with Vero cell cultures, 100 µM in data set [8] and greater than 100 µM in data set [9]. The “Cytotoxicity Minimum cytotoxic concentration” value with MDCK cells is greater than 100. The CC50 with MDCK cells is greater than 100 µM.

In the case of “3-[(1H-indol-3-ylmethylidene)amino]-1-{[(3Z)-2-oxo-2,3-dihydro-1H-indol-3-ylidene]amino}thiourea [4a]”, the EC50 (in the data set on Feline corona virus; in the data set on Sindbis virus; in data set [1]; in [2]; in the data set with Vaccinia virus; in data set [3]) was greater than 20 µM in each case. Further, the EC50 (in the data set with Feline herpes virus; in [4]; in the data set on Coxsackie virus B4 [5]; with Coxsackie virus B4 [6]; in [7]; in the data set with Para-influenza-3 virus) was greater than 20 µM throughout. The concentration for a half-maximal effect (EC50) is greater than 4 µM in the data set with Influenza B; greater than 4 µM in the data set on Influenza A H1N1 subtype; greater than 20 µM with Reovirus-1; greater than 4 µM with Influenza A H3N2 subtype; greater than 20 µM in the data set with Punta Toro virus. For the same substance, the Minimum cytotoxic concentration in the data set with HeLa cell cultures is no less than 20 µM; in the data set with Vero cell cultures it was 100 µM; in [8], 60 µM; in [9] it was 86 µM. Besides, the “Cytotoxicity Minimum cytotoxic concentration” value in the data set on MDCK cells worked out at 20. Also, the CC50 in the data set with MDCK cells stood at 51 µM. Besides, the “antiviral activity against HCMV (in words)” value in data set [10] is recorded as “moderate activity”.
